Beta2AR agonist = agonists of human beta-2 adrenergic receptor inducing internalization; P07550; Am2.2-beta2AR cells, FAP receptor internalization, flow cytometry; response, % (test concentration not listed); 340,000 compounds, 0.43% hits; AID 504454;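 active = response above a set limit, near 3 SD of response in nonfluorescent compounds, cut at about 42% in these data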
Target sequence (P07550 whole entry, looked up): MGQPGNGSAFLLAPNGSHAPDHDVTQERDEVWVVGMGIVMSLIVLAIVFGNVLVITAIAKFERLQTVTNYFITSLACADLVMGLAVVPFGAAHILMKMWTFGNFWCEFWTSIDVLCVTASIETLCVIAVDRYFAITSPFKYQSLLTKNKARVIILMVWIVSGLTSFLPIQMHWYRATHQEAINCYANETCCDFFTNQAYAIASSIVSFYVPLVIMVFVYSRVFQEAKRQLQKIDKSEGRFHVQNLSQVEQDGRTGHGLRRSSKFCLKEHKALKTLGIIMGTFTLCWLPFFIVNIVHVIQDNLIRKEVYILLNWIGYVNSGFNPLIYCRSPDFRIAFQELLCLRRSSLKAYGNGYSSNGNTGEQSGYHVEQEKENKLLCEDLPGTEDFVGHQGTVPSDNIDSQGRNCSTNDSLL
TNF death inh = blocks TNF-alpha induced death of Jurkat FADD-/- cells; 220,000 compounds, 0.068% hits; activation (protection from cell death), % at 10 µM; Jurkat FADD-/- TNF necroptosis rescue, ATP luminescence, 24 h; 0 = TNF only, 100 = no-TNF cells;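 active = activation, meaning protection from cell death, of at least 50% relative to plate controls; inactive = activation below 50%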;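 also: necroptosis triggered by 40 ng/mL TNF-alpha added together with compound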
Mdm2 ligase inh = Mdm2 E3 ligase (human) inhibition; Q00987; cell-based MDM2 ubiquitination luciferase reporter, 2 h; 0 = plate control, 100 = twice control, blank-subtracted; signal enhancement, % at 5 µM; 210,000 compounds, 0.11% hits;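 active = signal enhancement of 30% or more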;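 also: luminescence tracks abundance of the self-degrading MDM2-luciferase fusion protein; higher signal means inhibition of MDM2 E3 ligase activity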
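Timing – 2 h compound exposure at 37 °C · Assay system – mammalian cells stably expressing self-ubiquitinating, self-degrading MDM2 E3–luciferase fusion · Amount – 2000 cells seeded into each well · Measure – % luminescence enhancement versus blank-corrected plate control mean · Measured by – SteadyLite luminescence, 15 min reagent step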
Dynein transport = blocks dynein driven cargo transport along microtubules; 3617.4 mouse cells, GR-EGFP nuclear translocation imaging; test concentration mostly 20 µM; stimulated with dexamethasone, 1 µM; hits give low values; z-score, hits read low; 220,000 compounds, 0.47% hits;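 active = plate z-score of nuclear minus cytoplasmic receptor signal below a set negative limit, without overly bright fluorescence or cell loss, cut at about -3.5 in these data, passing the limit was not always enough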;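 also: z-score of nuclear minus cytoplasmic ring GR-EGFP intensity difference per well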
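medium = tetracycline-free induction medium containing charcoal-stripped FBS | also added = 1.0 µM final dexamethasone stimulus | schedule = 48 h induction, 1 h compound, 30 min dex at 37 °C | technique = fixed, Hoechst-stained cells imaged at 10x for EGFP | measure = GR-EGFP nuclear translocation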
L929 necroptosis = L929 zVAD cell death inhibition | viability rescue, % at 10 µM | 220,000 compounds, 0.38% hits | L929 zVAD necroptosis rescue, ATP luminescence, 24 h; with zVAD 60 µM;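 active = activation, scaled between plate controls, above about 75%, limit read from the data; inactive = activation under that limit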
A number is an active result; 0 = inactive; - = no result given. Hits are enriched below; roughly 0.97% of the tested compounds scored in any of these assays.

SMILES	Beta2AR agonist	TNF death inh	Mdm2 ligase inh	Dynein transport	L929 necroptosis
O=C(CC1(O)C(=O)N(Cc2cccc3ccccc23)c2ccccc21)c1cccnc1 (stereo unspecified)	0	0	0	0	0
CC(OC(=O)c1ccccn1)C(=O)Nc1ccc(C(F)(F)F)cc1 (stereo unspecified)	0	-	-	-	-
CC(C)(C)C1=CC=C(C(C)(C)C)C(=O)C1=O	-	0	0	-3.7	0
CC(C)(C)c1cc(N)n2nc(C(C)(C)C)cc2n1	0	0	0	0	0
Clc1cccc(CNc2nc(-c3cccnc3)nc3ccccc23)c1	0	-	-	-	-
O=[N+]([O-])c1ccc(CS(=O)c2ccccc2)cc1 (stereo unspecified)	0	-	-	-	-
O=C1CCC(/C=C/c2ccccc2)=NN1Cc1ccccc1Cl	42.7	0	0	0	0
COc1cc(C(=O)/C=C/Nc2ccc(NC(C)=O)cc2)cc(OC)c1OC	0	0	0	0	0
COC(=O)c1ccccc1NC1=C/C(=N\S(=O)(=O)c2ccc(C(=O)O)cc2)c2ccccc2C1=O	60.5	-	-	-	-
Cc1cccc(NC(=O)c2ccc(S(=O)(=O)NCc3ccco3)cc2)n1	0	-	-	-	-
COc1cccc(/C=N/NC(=O)c2[nH]c(C)c(C(=O)N/N=C/c3cccc(OC)c3)c2C)c1	0	0	36.0	0	0
O=C1C(Nc2ccccc2)=C/C(=N/S(=O)(=O)c2cccs2)c2ccccc21	48.6	0	0	0	0
CSc1nc(C)cc(SCC(=O)Nc2ccc(Cl)cc2Cl)n1	0	0	0	0	0
O=C(COC(=O)/C=C/c1ccc(Cl)cc1)NC1CCCCCC1	44	-	-	-	-
O=C(OCn1ncc(Br)c(Br)c1=O)c1ccccc1Cl	49	0	0	0	0
C=C1CC(Cn2cc(Br)c(=O)[nH]c2=O)(c2ccc(-c3ccccc3)cc2)OC1=O (stereo unspecified)	50.8	-	-	-	-
COc1ccc(C(=O)n2nc(C)c(Br)c2C)cc1	0	0	0	0	0
Cc1ccc(C(=O)c2c(NC(=O)CSc3nnc(N)s3)sc3c2CCCC3)cc1	0	0	0	0	0
CCOn1c(=O)c(-c2ccc(OC)cc2)[n+]([O-])c2ccccc21	0	0	0	0	0
CS(=O)(=O)c1sc2nc(-c3cccs3)cc(-c3ccccc3)c2c1N	42.8	0	0	0	0
c1ccc(CNc2nc(NCc3ccccc3)c3ccccc3n2)cc1	72.0	0	0	0	0
Nc1c(N2CCOCC2)cc(Cl)c2nonc12	46	0	0	0	0
Cc1ccc(OCC(=O)Nc2ccc(S(=O)(=O)N3CCCC3)cc2)cc1	0	-	-	-	-
CC(C)c1nnc(-c2ccc(Cl)cc2)c(N(C)C)n1	0	74.8	0	0	0
Cc1nc(NC(=O)/C=C/c2ccccc2)n[nH]1	0	0	39.2	0	0
SMILES	Beta2AR agonist	TNF death inh	Mdm2 ligase inh	Dynein transport	L929 necroptosis
Cc1cc(N2CCN(c3ccc(C(F)(F)F)cc3[N+](=O)[O-])CC2)c2ccccc2n1	0	-	-	-	-
c1csc(Cc2nc3ccccc3[nH]2)c1	0	65	0	0	0
CC(C)(C)c1ccc(C(=O)NCC(=O)NNC(=O)c2ccccc2O)cc1	0	-	-	-	-
CCCCCC(=O)N[C@@H](c1ccccc1)[C@@H](O)C(=O)O[C@H]1C[C@@]2(O)[C@@H](OC(=O)c3ccccc3)C3[C@](C)(C(=O)[C@H](OC(C)=O)C(=C1C)C2(C)C)[C@@H](O)C[C@H]1OC[C@@]31OC(C)=O (stereo partly specified)	0	-	-	-	-
C#CCOCCOCCOCCNc1nc(N2CCN(C(=O)CCCCCCCCCCNC(=O)Cn3cc(CCCCCN)nn3)CC2)nc(N2CCN(C(=O)CCCCCCCCCCNC(=O)[C@@H](CCSC)n3cc(CCO)nn3)CC2)n1	75	-	-	-	-
CCOc1ccc(C(=O)c2ccncc2)cc1	0	0	0	0	0
Cc1ccc(C(=O)NN2C(=O)/C(=C/c3cccn3C)SC2=S)cc1	0	0	30.4	0	0
O=C1ON=C(c2cccc([N+](=O)[O-])c2)/C1=C/c1ccc(O)cc1	53	0	0	0	0
N#C/C(=C\c1cccc([N+](=O)[O-])c1)C(=O)Nc1cccnc1	0	0	0	0	0
Cc1cc(N2CCOCC2)ccc1/C=C\[N+](=O)[O-]	42	0	0	0	0
CCc1c(C)sc(NC(=O)CCc2ccc(OC)cc2)c1C(N)=O	0	0	-	0	0
O=C(/C=C/c1cccc([N+](=O)[O-])c1)c1ccc([N+](=O)[O-])o1	66.5	-	-	-	-
Cc1ccc(Nc2nc(-c3cccnc3)nc3ccccc23)cc1	0	0	0	0	0
COc1ccc(C(=O)c2no[n+]([O-])c2C(=O)c2ccc(OC)cc2)cc1	44.4	0	0	0	0
NC(=O)CC(NC(=O)Cc1ccc(Cl)cc1)c1ccc(N2CCN(c3ccccn3)CC2)c([N+](=O)[O-])c1 (stereo unspecified)	0	-	-	-	-
Cc1nc2oc3ccccc3c(=O)c2c(=O)n1Cc1ccccc1	0	60.1	0	0	0
O=C(Nc1ccc2nn(-c3ccccc3)nc2c1)c1ccc2c(c1)OCCO2	0	0	0	0	0
CCN(CC)CCNC(=O)c1ccc2c(c1)ncn2C1CCCCC1	0	0	0	0	93.2
Cc1ccc(CNCC(O)(c2ccccc2)c2ccccc2)cc1	0	-	-	-	-
NNC(=O)CSc1nc(-c2ccccc2)nc2c1CCCC2	0	0	0	0	0
CCOc1ccccc1C(=O)NC1CCNCC1	0	-	-	-	-
Cn1c(=O)[nH]c(=O)c2c1nc(Br)n2C/C=N/Nc1ccccc1	0	0	0	0	0
O=C1c2cccc3cccc(c23)C(=O)N1c1nccs1	0	0	0	0	0
CNC[C@@H](CC1CCCCC1)NC[C@H](CC(C)C)NCCc1cccc(C(F)(F)F)c1	42.7	-	-	-	-
CC1COCC(C)N1C1=C(Cl)C(=O)c2ccccc2C1=O (stereo unspecified)	81.0	-	-	-	-
SMILES	Beta2AR agonist	TNF death inh	Mdm2 ligase inh	Dynein transport	L929 necroptosis
CC(C)c1ccc(OCc2cccc(C(=O)N/N=C/c3cccnc3)c2)cc1	0	0	33.5	0	-
COc1ccc(/C=C/C(=O)c2ccc([N+](=O)[O-])o2)cc1	59.2	-	-	-	-
O=C(O)c1ccc(N/N=C/c2cc3cc4c(cc3nc2Cl)OCCO4)cc1	45	0	0	0	0
Cc1ccc(NC2=C/C(=N/S(=O)(=O)c3cccs3)c3ccccc3C2=O)cc1	43.3	0	0	0	0
CC(=O)Nc1ccc(Nc2nc(C)c([N+](=O)[O-])c(Nc3ccccc3)n2)cc1	0	0	0	0	0
CCN(CC)CCn1c(=N)n(CCOc2ccccc2)c2ccccc21	0	0	0	0	0
C=CCNC(=O)/C(C#N)=C/c1c(N2CCCCCC2)nc2ccccn2c1=O	0	-	-	-	-
COc1ccc(C2C(C(=O)N3CCN(C)CC3)c3cc(OC)c(OC)cc3C(=O)N2C)cc1 (stereo unspecified)	0	0	30.6	0	0
O=C(N/N=C/c1ccc(OC(=O)c2ccc3c(c2)OCO3)cc1)c1cncc(Br)c1	51.6	0	0	0	0
Cc1nnc(Sc2cc(C(=O)NCc3ccco3)c3ccccc3n2)s1	0	0	0	0	97.0
